Test results as given in ChEMBL document CHEMBL1131456, “Synthesis, pharmacological characterization, and quantitative structure-activity relationship analyses of 3,7,9,9-tetraalkylbispidines: derivatives with specific bradycardic activity” (J Med Chem, 1998).

Legend:
Cavia porcellus [1] = species on record: Cavia porcellus; test: Sum of the scores of decrease of the sinus rate and selectivity versus the decrease in force of contraction; type: functional
Cavia porcellus [2] = species on record: Cavia porcellus; test: Score value indicates selectivity versus the decrease in force of contraction; type: functional
Rattus norvegicus [3] = test: In vivo activity in anesthetized rat was measured as heart rate which provides information on in vivo bradycardic activity; type: functional
Method in brief: (§1)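 Male Wistar rats (280–360 g) under urethane (1.25 g/kg ip), intubated and breathing spontaneously. Femoral arterial pressure was recorded with needle-electrode ECG, analysed every 30 s. Compound was given by continuous femoral-vein infusion at 0.1 mL/min, with concentration raised tenfold every 10 min (3 doses). ED75/ED125 is the dose giving a 25% decrease/increase from the predrug value, reported as the geometric mean of individual EDs.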

[4] = Partition coefficient (logP); type: physicochemical; details: octanol/water
Method in brief: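 Lipophilicity was measured by reversed-phase HPLC. Mobile phase was methanol/0.005 M phosphate buffer pH 4 (60/40) with 0.1% SDS and 0.1 M NaClO4, at 23.0 ± 0.5 °C, with UV detection at 205 nm.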

Cavia porcellus [5] = species on record: Cavia porcellus; test: Selectivity quotient (FRP125/SR75); type: functional
Method in brief: (§2)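 Atrial selectivity quotients were calculated from the guinea pig atrial EC values as F75/SR75 and FRP125/SR75.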

Cavia porcellus [6] = species on record: Cavia porcellus; test: In vitro activity in guinea pig atria as the functional refractory period (FRP), which is the shortest interval between a double stimulus causing a double contraction.
Method in brief: (§3)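 Isolated guinea pig atria in oxygenated buffer at 35 °C. Right atria beat spontaneously; left atria were paced at 2 Hz with 1 ms rectangular pulses and isometric contractions were recorded. Cumulative concentration–response curves were run with up to five concentrations. EC75/EC125 is the concentration giving a 25% decrease/increase from the predrug value, reported as the geometric mean of individual ECs.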

Cavia porcellus [7] = species on record: Cavia porcellus; test: Score value indicates decrease of the sinus rate; type: functional
Rattus norvegicus [8] = species on record: Rattus norvegicus; test: Total score (SS)
Cavia porcellus [9] = species on record: Cavia porcellus; test: In vitro activity in guinea pig atria was measured as rate of spontaneously beating right atrium (SR) which reflects the activity of the sinus node; type: functional; details: Cardiac atrium; method in brief: as §3
Cavia porcellus [10] = species on record: Cavia porcellus; test: In vitro activity in guinea pig atria was measured as the peak force of contraction (F) of a stimulated left atrium; type: functional; details: Cardiac atrium; method in brief: as §3
Rattus norvegicus [11] = species on record: Rattus norvegicus; test: Score point for the selectivity versus additional effect R&T interval.; type: functional
Rattus norvegicus [12] = species on record: Rattus norvegicus; test: Score value indicates selectivity against the undesired effect on diastolic blood pressure; type: functional, Artery
Rattus norvegicus [13] = test: In vivo activity in anesthetized rat was measured as the diastolic arterial pressure which provides information on the peripheral resistance of the cardiovascular system and selectivity regarding bradycardia; type: functional, Artery; method in brief: as §1
Rattus norvegicus [14] = species on record: Rattus norvegicus; test: Score value indicates desire effect on heart rate; type: functional
Rattus norvegicus [15] = test: In vivo activity in anesthetized rat was measured as the R alpha T-interval of the rat ECG which reflects the time from ventricular excitation to recovery; type: functional, Cardiac ventricle; method in brief: as §1
Cavia porcellus [16] = species on record: Cavia porcellus; test: Selectivity quotient (F75/SR75); type: functional; method in brief: as §2
Rattus norvegicus [17] = species on record: Rattus norvegicus; test: Selectivity quotient (DAP125/HR75)
Cavia porcellus [18] = species on record: Cavia porcellus; test: Score point for the selectivity versus additional effect FRP.; type: functional
Rattus norvegicus [19] = species on record: Rattus norvegicus; test: Selectivity quotient (R&T125/HR75)

CCCCN1CC2CN(CCCC)CC(C1)C2(C)CC (centres undefined)
Score (Cavia porcellus [1]): -2
Score (Cavia porcellus [2]): -6
ED75 (Rattus norvegicus [3]): 4.6 µM/kg
logP ([4]; read-out: logP): 4.37
Selectivity quotient (Cavia porcellus [5]): 0.17
EC125 (Cavia porcellus [6]): 0.54 µM
Score (Cavia porcellus [7]): 4
total score (SS) (Rattus norvegicus [8]): 1
EC75 (Cavia porcellus [9]): 3.21 µM
EC75 (Cavia porcellus [10]): 1.52 µM
Score (Rattus norvegicus [11]): 5
Score (Rattus norvegicus [12]): -5
ED125 (Rattus norvegicus [13]): 0.57 µM/kg
Score (Rattus norvegicus [14]): 6
ED125 (Rattus norvegicus [15]): 0.61 µM/kg
Selectivity quotient (Cavia porcellus [16]): 0.47
Selectivity quotient (Rattus norvegicus [17]): 0.12
Score (Cavia porcellus [18]): 5
Selectivity quotient (Rattus norvegicus [19]): 0.13

CCCC1(C)C2CN(C(C)C)CC1CN(C(C)C)C2 (centres undefined)
Score (Cavia porcellus [1]): 5
Score (Cavia porcellus [2]): 0
ED75 (Rattus norvegicus [3]): 4.5 µM/kg
logP ([4]; read-out: logP): 3.53
Selectivity quotient (Cavia porcellus [5]): 1.32
EC125 (Cavia porcellus [6]): 2.63 µM
Score (Cavia porcellus [7]): 5
total score (SS) (Rattus norvegicus [8]): 5
EC75 (Cavia porcellus [9]): 1.99 µM
EC75 (Cavia porcellus [10]): 211 µM
Score (Rattus norvegicus [11]): 5
Score (Rattus norvegicus [12]): -1
ED125 (Rattus norvegicus [13]): >36 µM/kg
Score (Rattus norvegicus [14]): 6
ED125 (Rattus norvegicus [15]): 0.53 µM/kg
Selectivity quotient (Cavia porcellus [16]): 106
Selectivity quotient (Rattus norvegicus [17]): >8
Score (Cavia porcellus [18]): 3
Selectivity quotient (Rattus norvegicus [19]): 0.12

C=CCCN1CC2CN(CC(C)C)CC(C1)C2(CCC)CCC
Score (Cavia porcellus [1]): 6
Score (Cavia porcellus [2]): 0
ED75 (Rattus norvegicus [3]): 3.5 µM/kg
logP ([4]; read-out: logP): 5.32
Selectivity quotient (Cavia porcellus [5]): 1.66
EC125 (Cavia porcellus [6]): 0.73 µM
Score (Cavia porcellus [7]): 6
total score (SS) (Rattus norvegicus [8]): 3
EC75 (Cavia porcellus [9]): 0.44 µM
EC75 (Cavia porcellus [10]): 23.1 µM
Score (Rattus norvegicus [11]): 6
Score (Rattus norvegicus [12]): -3
ED125 (Rattus norvegicus [13]): 2.4 µM/kg
Score (Rattus norvegicus [14]): 6
ED125 (Rattus norvegicus [15]): 0.32 µM/kg
Selectivity quotient (Cavia porcellus [16]): 52.5
Selectivity quotient (Rattus norvegicus [17]): 0.68
Score (Cavia porcellus [18]): 3
Selectivity quotient (Rattus norvegicus [19]): 0.09

CCCCCCN1CC2CN(C)CC(C1)C2(CC)CC
ED75 (Rattus norvegicus [3]): 25 µM/kg
logP ([4]; read-out: logP): 4.88
EC125 (Cavia porcellus [6]): 0.84 µM
total score (SS) (Rattus norvegicus [8]): 2
EC75 (Cavia porcellus [10]): 17.5 µM
Score (Rattus norvegicus [11]): 5
Score (Rattus norvegicus [12]): -1
ED125 (Rattus norvegicus [13]): >106 µM/kg
Score (Rattus norvegicus [14]): 3
ED125 (Rattus norvegicus [15]): 3 µM/kg
Selectivity quotient (Rattus norvegicus [17]): >4
Selectivity quotient (Rattus norvegicus [19]): 0.12

CCCCN1CC2CN(CCCC)CC(C1)C21CCC1
Score (Cavia porcellus [1]): 6
Score (Cavia porcellus [2]): 0
ED75 (Rattus norvegicus [3]): 4.7 µM/kg
logP ([4]; read-out: logP): 4.24
Selectivity quotient (Cavia porcellus [5]): 1.21
EC125 (Cavia porcellus [6]): 0.63 µM
Score (Cavia porcellus [7]): 6
total score (SS) (Rattus norvegicus [8]): 1
EC75 (Cavia porcellus [9]): 0.52 µM
EC75 (Cavia porcellus [10]): 56.1 µM
Score (Rattus norvegicus [11]): 5
Score (Rattus norvegicus [12]): -5
ED125 (Rattus norvegicus [13]): 0.6 µM/kg
Score (Rattus norvegicus [14]): 6
ED125 (Rattus norvegicus [15]): 0.55 µM/kg
Selectivity quotient (Cavia porcellus [16]): 108
Selectivity quotient (Rattus norvegicus [17]): 0.13
Score (Cavia porcellus [18]): 3
Selectivity quotient (Rattus norvegicus [19]): 0.12

C1CCC(CN2CC3CN(CC4CCCCC4)CC(C2)C32CCCCC2)CC1
Score (Cavia porcellus [1]): -3
Score (Cavia porcellus [2]): -6
ED75 (Rattus norvegicus [3]): 20 µM/kg
logP ([4]; read-out: logP): 7.43
Selectivity quotient (Cavia porcellus [5]): 0.08
EC125 (Cavia porcellus [6]): 0.62 µM
Score (Cavia porcellus [7]): 3
total score (SS) (Rattus norvegicus [8]): 1
EC75 (Cavia porcellus [9]): 7.57 µM
EC75 (Cavia porcellus [10]): 2.65 µM
Score (Rattus norvegicus [11]): 3
Score (Rattus norvegicus [12]): -2
ED125 (Rattus norvegicus [13]): >61 µM/kg
Score (Rattus norvegicus [14]): 3
ED125 (Rattus norvegicus [15]): 12 µM/kg
Selectivity quotient (Cavia porcellus [16]): 0.35
Selectivity quotient (Rattus norvegicus [17]): >3
Score (Cavia porcellus [18]): 6
Selectivity quotient (Rattus norvegicus [19]): 0.6

CC(C)CN1CC2CN(C(C)C)CC(C1)C21CCCCC1
Score (Cavia porcellus [1]): 5
Score (Cavia porcellus [2]): 0
ED75 (Rattus norvegicus [3]): 5.7 µM/kg
logP ([4]; read-out: logP): 4.29
Selectivity quotient (Cavia porcellus [5]): 1.54
EC125 (Cavia porcellus [6]): 1.54 µM
Score (Cavia porcellus [7]): 5
total score (SS) (Rattus norvegicus [8]): 4
EC75 (Cavia porcellus [9]): 1 µM
EC75 (Cavia porcellus [10]): 35.5 µM
Score (Rattus norvegicus [11]): 5
Score (Rattus norvegicus [12]): -1
ED125 (Rattus norvegicus [13]): >41 µM/kg
Score (Rattus norvegicus [14]): 5
ED125 (Rattus norvegicus [15]): 0.73 µM/kg
Selectivity quotient (Cavia porcellus [16]): 35.5
Selectivity quotient (Rattus norvegicus [17]): >7
Score (Cavia porcellus [18]): 3
Selectivity quotient (Rattus norvegicus [19]): 0.13

CCCCC1(CCCC)C2CN(CC3CCCCC3)CC1CN(C(C)C)C2
Score (Cavia porcellus [1]): 0
Score (Cavia porcellus [2]): -5
ED75 (Rattus norvegicus [3]): 9.3 µM/kg
logP ([4]; read-out: logP): 7.61
Selectivity quotient (Cavia porcellus [5]): 0.76
EC125 (Cavia porcellus [6]): 1.45 µM
Score (Cavia porcellus [7]): 5
total score (SS) (Rattus norvegicus [8]): 3
EC75 (Cavia porcellus [9]): 1.9 µM
EC75 (Cavia porcellus [10]): 3.65 µM
Score (Rattus norvegicus [11]): 5
Score (Rattus norvegicus [12]): -1
ED125 (Rattus norvegicus [13]): >66 µM/kg
Score (Rattus norvegicus [14]): 4
ED125 (Rattus norvegicus [15]): 1.1 µM/kg
Selectivity quotient (Cavia porcellus [16]): 1.92
Selectivity quotient (Rattus norvegicus [17]): >7
Score (Cavia porcellus [18]): 3
Selectivity quotient (Rattus norvegicus [19]): 0.12

CN1CC2CN(C)CC(C1)C2(C)C
Score (Cavia porcellus [1]): -5
Score (Cavia porcellus [2]): -5
logP ([4]; read-out: logP): 1.61
Selectivity quotient (Cavia porcellus [5]): 1
EC125 (Cavia porcellus [6]): 122 µM
Score (Cavia porcellus [7]): 0
Selectivity quotient (Cavia porcellus [16]): 1
Score (Cavia porcellus [18]): 3

C=CCN1CC2CN(CC=C)CC(C1)C2(C)C
Score (Cavia porcellus [1]): 3
Score (Cavia porcellus [2]): 0
logP ([4]; read-out: logP): 2.7
Selectivity quotient (Cavia porcellus [5]): 0.5
EC125 (Cavia porcellus [6]): 4.3 µM
Score (Cavia porcellus [7]): 3
EC75 (Cavia porcellus [9]): 8.55 µM
EC75 (Cavia porcellus [10]): > 215 µM
Selectivity quotient (Cavia porcellus [16]): >25
Score (Cavia porcellus [18]): 4

CCCCCCCCCCN1CC2CN(CCCCCCCCCC)CC(C1)C2(C)C
logP [4]: 9.64
EC125 (Cavia porcellus [6]): 85 µM
EC75 (Cavia porcellus [10]): 105 µM

CCCCCCN1CC2CN(CCCCCC)CC(C1)C21CCCC1
Score (Cavia porcellus [1]): 3
Score (Cavia porcellus [2]): -3
ED75 (Rattus norvegicus [3]): 14 µM/kg
logP ([4]; read-out: logP): 5.47
Selectivity quotient (Cavia porcellus [5]): 0.51
EC125 (Cavia porcellus [6]): 0.44 µM
Score (Cavia porcellus [7]): 6
total score (SS) (Rattus norvegicus [8]): -1
EC75 (Cavia porcellus [10]): 3.07 µM
Score (Rattus norvegicus [11]): 4
Score (Rattus norvegicus [12]): -4
ED125 (Rattus norvegicus [13]): 2.8 µM/kg
Score (Rattus norvegicus [14]): 3
ED125 (Rattus norvegicus [15]): 5.6 µM/kg
Selectivity quotient (Cavia porcellus [16]): 3.53
Selectivity quotient (Rattus norvegicus [17]): 0.2
Score (Cavia porcellus [18]): 3
Selectivity quotient (Rattus norvegicus [19]): 0.4
